Data reported in ChEMBL document CHEMBL1147403, “MexAB-OprM specific efflux pump inhibitors in Pseudomonas aeruginosa. Part 3: Optimization of potency in the pyridopyrimidine series through the application of a pharmacophore model” (2004).

What was measured:
Assay type in all cases: functional
Pseudomonas aeruginosa [1] = experiment: Minimum inhibitory concentration against Pseudomonas aeruginosa in presence of LVFX substrate, (100% growth inhibition)
How it was run: (§1)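 Potentiation of levofloxacin (LVFX), a MexAB-OprM substrate, against P. aeruginosa PAM1723 (MexAB-OprM overexpressed; MexCD-OprJ and MexEF-OprN genetically disrupted). Value is the inhibitor concentration (µg/mL) giving 4-fold (MPC4) or 8-fold (MPC8) potentiation.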

Pseudomonas aeruginosa [2] = experiment: Minimum inhibitory concentration against Pseudomonas aeruginosa in presence of aztreonam substrate and with out human serum albumin, (100% growth inhibition)
How it was run: (§2)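 Potentiation of aztreonam, a MexAB-OprM substrate, against P. aeruginosa PAM1723 (MexAB-OprM overexpressed; MexCD-OprJ and MexEF-OprN genetically disrupted). Run without HSA and with 0.125% human serum albumin. Value is the inhibitor concentration (µg/mL) giving 8-fold potentiation (MPC8).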

Pseudomonas aeruginosa [3] = experiment: Minimum inhibitory concentration against Pseudomonas aeruginosa in presence of aztreonam substrate and with 0.125% human serum albumin, (100% growth inhibition); how it was run: as §2
Pseudomonas aeruginosa [4] = experiment: Minimum inhibitory concentration Pseudomonas aeruginosa in presence of LVFX substrate, (100% growth inhibition); how it was run: as §1
Pseudomonas aeruginosa [5] = experiment: Intrinsic antibacterial activity against Pseudomonas aeruginosa
How it was run: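 Tested alone for antibacterial activity against P. aeruginosa PAM1723, a strain that overexpresses the MexAB-OprM pump and has MexCD-OprJ and MexEF-OprN genetically disrupted; MIC in µg/mL.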

Rattus norvegicus = organism: Rattus norvegicus; experiment: Serum protein binding of compound was evaluated using rat serum
Pseudomonas aeruginosa [6] = experiment: Minimum concentration of inhibitor required to reduce (potentiate) the activity of antibacterial drug aztreonam by 8-fold in absence of human serum using Pseudomonas aeruginosa, value reported is for 100% growth inhibition; how it was run: as §2

MIC (Pseudomonas aeruginosa [5])	Structure (SMILES)	MPC8 (Pseudomonas aeruginosa [1])	MPC8 (Pseudomonas aeruginosa [2])	MPC8 (Pseudomonas aeruginosa [3])	MPC4 (Pseudomonas aeruginosa [4])	Binding (Rattus norvegicus)	MPC8 (Pseudomonas aeruginosa [6])
> 320 µg/mL	CC(C)c1csc(CCc2ccn3c(=O)c(/C=C/C(=O)O)c(NCCc4ccncc4)nc3c2)n1	64 µg/mL	16 µg/mL	32 µg/mL	8 µg/mL	–	–
> 320 µg/mL	CCC(CC)Nc1nc2cc(CCc3nc(C(C)C)cs3)ccn2c(=O)c1/C=C/C(=O)O	>128 µg/mL	128 µg/mL	128 µg/mL	32 µg/mL	–	–
> 320 µg/mL	CC(C)c1csc(CCc2ccn3c(=O)c(/C=C/C(=O)O)c(N[C@H](CO)[C@@H](O)c4ccccc4)nc3c2)n1 (single isomer, unassigned)	64 µg/mL	64 µg/mL	64 µg/mL	8 µg/mL	–	–
> 320 µg/mL	CC(C)c1csc(CCc2ccn3c(=O)c(/C=C/C(=O)O)c(N4CCCC(CO)C4)nc3c2)n1 (stereo not drawn)	16 µg/mL	16 µg/mL	16 µg/mL	2 µg/mL	91.5%	–
> 320 µg/mL	CC(C)c1csc(CCc2ccn3c(=O)c(/C=C/C(=O)O)c(N4CCCC(O)C4)nc3c2)n1 (stereo not drawn)	8 µg/mL	8 µg/mL	16 µg/mL	0.5 µg/mL	82.1%	–
> 320 µg/mL	CCCC(CC)Nc1nc2cc(CCc3nc(C(C)C)cs3)ccn2c(=O)c1/C=C/C(=O)O (stereo not drawn)	16 µg/mL	32 µg/mL	32 µg/mL	2 µg/mL	–	–
> 320 µg/mL	CC(C)c1csc(CCc2ccn3c(=O)c(C#CC(=O)O)c(N4CCOCC4)nc3c2)n1	16 µg/mL	8 µg/mL	16 µg/mL	2 µg/mL	–	–
> 320 µg/mL	CC(C)c1csc(CCc2ccn3c(=O)c(/C=C/C(=O)O)c(N4CCC(O)CC4)nc3c2)n1	8 µg/mL	16 µg/mL	16 µg/mL	1 µg/mL	–	–
> 320 µg/mL	CC(C)c1csc(CCc2ccn3c(=O)c(/C=C/C(=O)O)c(N4CC[C@@H](N(C)C)C4)nc3c2)n1	128 µg/mL	128 µg/mL	64 µg/mL	8 µg/mL	69.3%	–
> 320 µg/mL	CC(C)c1csc(CCc2ccn3c(=O)c(/C=C/C(=O)O)c(N4CCCC(N(C)C)C4)nc3c2)n1 (stereo not drawn)	128 µg/mL	>128 µg/mL	128 µg/mL	8 µg/mL	–	–
> 320 µg/mL	CC(C)c1csc(CCc2ccn3c(=O)c(/C=C/C(=O)O)c(N4CCOCC4)nc3c2)n1	16 µg/mL	16 µg/mL	32 µg/mL	2 µg/mL	92%	–
> 320 µg/mL	CC(C)c1csc(CCc2ccn3c(=O)c(/C=C/C(=O)O)c(NCc4ccccn4)nc3c2)n1	128 µg/mL	32 µg/mL	32 µg/mL	16 µg/mL	–	–
> 320 µg/mL	CC(C)c1csc(CCc2ccn3c(=O)c(/C=C/C(=O)O)c(N4CCCN(C)CC4)nc3c2)n1	128 µg/mL	128 µg/mL	128 µg/mL	8 µg/mL	–	–
> 320 µg/mL	CC(C)Nc1nc2cc(CCc3nc(C(C)C)cs3)ccn2c(=O)c1/C=C/C(=O)O	64 µg/mL	64 µg/mL	64 µg/mL	8 µg/mL	82.1%	–
> 320 µg/mL	CC(C)c1csc(CCc2ccn3c(=O)c(/C=C/C(=O)O)c(N4CCN(C)CC4)nc3c2)n1	32 µg/mL	16 µg/mL	32 µg/mL	8 µg/mL	67.8%	–
> 320 µg/mL	CC(C)c1csc(CCc2ccn3c(=O)c(/C=C/C(=O)O)c(N4CCC(OC(N)=O)CC4)nc3c2)n1	16 µg/mL	16 µg/mL	16 µg/mL	2 µg/mL	–	–

MIC (Pseudomonas aeruginosa [5])	Structure (SMILES)	MPC8 (Pseudomonas aeruginosa [1])	MPC8 (Pseudomonas aeruginosa [2])	MPC8 (Pseudomonas aeruginosa [3])	MPC4 (Pseudomonas aeruginosa [4])	Binding (Rattus norvegicus)	MPC8 (Pseudomonas aeruginosa [6])
> 320 µg/mL	CC(C)c1csc(CCc2ccn3c(=O)c(/C=C/C(=O)O)c(N4CCC(CO)CC4)nc3c2)n1	8 µg/mL	16 µg/mL	16 µg/mL	1 µg/mL	–	–
> 320 µg/mL	CC(C)c1csc(CCc2ccn3c(=O)c(/C=C/C(=O)O)c(N[C@H]4CC[C@H](O)CC4)nc3c2)n1	>64 µg/mL	>64 µg/mL	>64 µg/mL	16 µg/mL	–	–
> 320 µg/mL	CCCNc1nc2cc(CCc3nc(C(C)C)cs3)ccn2c(=O)c1/C=C/C(=O)O	>32 µg/mL	>32 µg/mL	32 µg/mL	8 µg/mL	–	–
> 320 µg/mL	CC(C)c1csc(CCc2ccn3c(=O)c(/C=C/C(=O)O)c(N4CCC(N(C)C)CC4)nc3c2)n1	>128 µg/mL	128 µg/mL	128 µg/mL	32 µg/mL	–	–
> 320 µg/mL	CC(C)c1csc(/C=C/c2cccc(NC(=O)Cc3ccccc3C(=O)O)c2)n1	2 µg/mL	2 µg/mL	16 µg/mL	1 µg/mL	>98%	–
> 320 µg/mL	CC(C)c1csc(CCc2ccn3c(=O)c(/C=C/C(=O)O)c(N4CCC(O)C4)nc3c2)n1 (stereo not drawn)	32 µg/mL	32 µg/mL	32 µg/mL	4 µg/mL	–	–
> 320 µg/mL	CC(C)c1csc(CCc2ccn3c(=O)c(/C=C/C(=O)O)c(N4CCCC(OC(N)=O)C4)nc3c2)n1 (stereo not drawn)	8 µg/mL	32 µg/mL	16 µg/mL	1 µg/mL	91.2%	–
> 320 µg/mL	CC(C)c1csc(CCc2ccn3c(=O)c(/C=C/C(=O)O)c(NCCc4ccc(F)cc4)nc3c2)n1	>32 µg/mL	–	>32 µg/mL	8 µg/mL	–	>32 µg/mL
> 320 µg/mL	CC(C)c1csc(CCc2ccn3c(=O)c(/C=C/C(=O)O)c(N4CCCCC4)nc3c2)n1	4 µg/mL	4 µg/mL	8 µg/mL	0.5 µg/mL	–	–
> 320 µg/mL	CC(C)c1csc(CCc2ccn3c(=O)c(/C=C/c4nn[nH]n4)c(N4CCCC(O)C4)nc3c2)n1 (stereo not drawn)	4 µg/mL	4 µg/mL	4 µg/mL	0.5 µg/mL	–	–
> 320 µg/mL	CC(C)c1csc(CCc2ccn3c(=O)c(-c4nnn[nH]4)cnc3c2)n1	>16 µg/mL	16 µg/mL	16 µg/mL	>16 µg/mL	81.5%	–
> 320 µg/mL	CC(C)c1csc(CCc2ccn3c(=O)c(/C=C/C(=O)O)c(N4CCCCC4CO)nc3c2)n1 (stereo not drawn)	64 µg/mL	64 µg/mL	64 µg/mL	8 µg/mL	–	–
> 320 µg/mL	CC(C)c1csc(CCc2ccn3c(=O)c(/C=C/C(=O)O)c(N4CCCC4)nc3c2)n1	8 µg/mL	8 µg/mL	8 µg/mL	2 µg/mL	–	–
> 320 µg/mL	CC(C)c1csc(CCc2ccn3c(=O)c(/C=C/C(=O)O)c(NCC4CCCCC4)nc3c2)n1	>64 µg/mL	>64 µg/mL	>64 µg/mL	8 µg/mL	–	–
> 320 µg/mL	CC(C)c1csc(CCc2ccn3c(=O)c(CCC(=O)O)c(N4CCCC(O)C4)nc3c2)n1 (stereo not drawn)	>128 µg/mL	>128 µg/mL	–	32 µg/mL	–	–
